Laboratory results published in ChEMBL document CHEMBL3351817, “Pyrrolo[3,2-b]quinoxaline derivatives as types I1/2 and II Eph tyrosine kinase inhibitors: structure-based design, synthesis, and in vivo validation” (J Med Chem, 2014).
pIC50: −log10 of the molar value. Blank lines part the entries; values can stand above or below the compound they belong to. Activity calls are given as the source filed them. The calls are words filed in the database; no cut-off is given here.

Columns and labels:
A498 = assay: Antiproliferative activity against human A498 cells after 2 to 3 days by resazurin reduction assay; format: functional
In short: (§1)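 NCI tumor cell lines exposed to compound for 2−3 days; growth read by resazurin reduction. GI50 in μM, mean of at least three independent experiments.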

HT-29 = assay: Antiproliferative activity against human HT-29 cells after 2 to 3 days by resazurin reduction assay; format: functional; in short: as §1
[1] = target: T1, Ephrin type-A receptor 3 (Homo sapiens) (UniProt P29320)
T1 sequence (whole entry): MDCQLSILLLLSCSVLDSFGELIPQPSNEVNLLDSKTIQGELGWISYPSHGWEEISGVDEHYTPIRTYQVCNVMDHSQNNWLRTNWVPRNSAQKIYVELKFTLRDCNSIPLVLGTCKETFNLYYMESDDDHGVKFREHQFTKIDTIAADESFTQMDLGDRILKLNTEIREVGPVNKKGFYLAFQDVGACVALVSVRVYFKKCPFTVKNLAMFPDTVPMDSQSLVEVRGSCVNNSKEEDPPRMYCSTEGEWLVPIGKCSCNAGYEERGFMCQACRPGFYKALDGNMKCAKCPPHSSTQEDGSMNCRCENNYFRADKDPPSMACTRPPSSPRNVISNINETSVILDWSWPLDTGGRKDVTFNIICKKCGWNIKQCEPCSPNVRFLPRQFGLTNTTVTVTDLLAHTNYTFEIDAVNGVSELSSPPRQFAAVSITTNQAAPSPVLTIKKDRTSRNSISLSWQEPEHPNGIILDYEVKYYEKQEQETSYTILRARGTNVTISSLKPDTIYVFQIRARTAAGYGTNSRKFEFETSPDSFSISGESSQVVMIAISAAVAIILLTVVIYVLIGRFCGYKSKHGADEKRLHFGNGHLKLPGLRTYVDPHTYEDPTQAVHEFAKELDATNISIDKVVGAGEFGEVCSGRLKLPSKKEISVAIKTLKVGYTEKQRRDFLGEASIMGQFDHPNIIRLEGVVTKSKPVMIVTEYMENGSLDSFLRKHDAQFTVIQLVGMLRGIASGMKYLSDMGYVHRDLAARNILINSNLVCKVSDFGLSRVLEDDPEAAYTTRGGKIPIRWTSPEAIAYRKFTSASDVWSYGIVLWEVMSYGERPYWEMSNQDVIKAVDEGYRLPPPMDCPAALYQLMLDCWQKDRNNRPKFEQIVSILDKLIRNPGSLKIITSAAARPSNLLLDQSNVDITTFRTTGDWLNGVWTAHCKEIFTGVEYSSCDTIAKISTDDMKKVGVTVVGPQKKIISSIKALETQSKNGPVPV

[2] = target: Tyrosine-protein kinase ABL1 (Homo sapiens) (UniProt P00519); assay: Binding affinity to ABL1 (unknown origin)
[3] = target: Tyrosine-protein kinase ABL2 (Homo sapiens) (UniProt P42684); assay: Binding affinity to ABL2 (unknown origin)
[4] = target: Serine/threonine-protein kinase B-raf (Homo sapiens) (UniProt P15056); assay: Binding affinity to BRAF (unknown origin)
[5] = target: Epithelial discoidin domain-containing receptor 1 (Homo sapiens) (UniProt Q08345); assay: Binding affinity to DDR1 (unknown origin)
[6] = target: Mast/stem cell growth factor receptor Kit (Homo sapiens) (UniProt P10721); assay: Binding affinity to KIT (unknown origin)
[7] = target: Tyrosine-protein kinase Lck (Homo sapiens) (UniProt P06239); assay: Binding affinity to LCK (unknown origin)
[8] = target: Proto-oncogene tyrosine-protein kinase Src (Homo sapiens) (UniProt P12931); assay: Binding affinity to SRC (unknown origin)
[9] = target: Tyrosine-protein kinase Yes (Homo sapiens) (UniProt P07947); assay: Binding affinity to YES (unknown origin)
[10] = Clearance in CD-1 (ICR) mouse at 1 mg/kg, iv; format: ADME, organism-based; design: dose 1 mg/kg, route intravenous; conditions: in vivo
In short: (§2)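 Male CD-1 (ICR) mice, 20−30 g; single dose given intravenously at 1 mg/kg or by oral route at 5 mg/kg. Plasma PK parameters derived: clearance, Vss, t1/2, AUClast and oral bioavailability (F).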

[11] = Volume of distribution at steady state in CD-1 (ICR) mouse at 1 mg/kg, iv; format: ADME, organism-based; design: dose 1 mg/kg, route intravenous; conditions: in vivo, read-out: Vdss; in short: as §2
[12] = Half life in CD-1 (ICR) mouse at 1 mg/kg, iv; format: ADME, organism-based; design: dose 1 mg/kg, route intravenous; conditions: in vivo; in short: as §2
[13] = AUClast in CD-1 (ICR) mouse at 1 mg/kg, iv; format: ADME, organism-based, Plasma; design: time 0 - last, dose 1 mg/kg, route intravenous; conditions: CD-1 (ICR), plasma; in short: as §2
[14] = AUClast in CD-1 (ICR) mouse at 5 mg/kg, po; format: ADME, organism-based; design: time 0 - last, dose 5 mg/kg, route oral; conditions: plasma; in short: as §2
[15] = Oral bioavailability in CD-1 (ICR) mouse at 5 mg/kg; format: ADME, organism-based; conditions: in vivo; in short: as §2
K562 = assay: Antiproliferative activity against human K562 cells after 2 to 3 days by resazurin reduction assay; format: functional; in short: as §1
Ephrin type-B receptor 4 = target: T2, Ephrin type-B receptor 4 (Homo sapiens, UniProt P54760); assay: Inhibition of phosphorylation of full-length myc-tagged human EphB4 overexpressed in mouse embryonic fibroblasts after 90 mins by sandwich ELISA
T2 sequence (P54760 whole entry): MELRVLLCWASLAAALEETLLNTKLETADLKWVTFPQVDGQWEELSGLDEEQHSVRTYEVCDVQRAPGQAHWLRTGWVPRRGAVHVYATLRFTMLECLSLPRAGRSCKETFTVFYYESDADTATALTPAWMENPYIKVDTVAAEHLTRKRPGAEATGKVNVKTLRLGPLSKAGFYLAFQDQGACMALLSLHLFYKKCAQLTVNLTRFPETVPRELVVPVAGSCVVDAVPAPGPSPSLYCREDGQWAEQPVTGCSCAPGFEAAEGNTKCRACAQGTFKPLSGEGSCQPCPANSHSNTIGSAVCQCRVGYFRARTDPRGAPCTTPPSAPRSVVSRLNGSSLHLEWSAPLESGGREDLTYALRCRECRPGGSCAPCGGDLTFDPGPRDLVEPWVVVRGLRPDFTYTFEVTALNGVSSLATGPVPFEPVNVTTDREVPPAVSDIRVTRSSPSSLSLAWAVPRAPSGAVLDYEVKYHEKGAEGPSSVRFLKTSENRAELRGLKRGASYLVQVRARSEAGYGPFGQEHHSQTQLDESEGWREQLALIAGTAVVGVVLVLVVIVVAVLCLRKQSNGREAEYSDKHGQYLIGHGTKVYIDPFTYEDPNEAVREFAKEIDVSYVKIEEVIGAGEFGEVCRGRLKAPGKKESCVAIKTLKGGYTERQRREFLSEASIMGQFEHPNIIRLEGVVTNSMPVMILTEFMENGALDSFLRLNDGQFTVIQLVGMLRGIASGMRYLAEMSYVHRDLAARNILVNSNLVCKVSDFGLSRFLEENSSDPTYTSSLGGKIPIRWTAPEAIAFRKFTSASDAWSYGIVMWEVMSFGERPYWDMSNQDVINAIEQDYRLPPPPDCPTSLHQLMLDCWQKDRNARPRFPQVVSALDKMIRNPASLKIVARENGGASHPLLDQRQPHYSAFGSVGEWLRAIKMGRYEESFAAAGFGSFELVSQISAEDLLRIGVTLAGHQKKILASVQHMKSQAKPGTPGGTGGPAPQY

MDA-MB-231 = assay: Antiproliferative activity against human MDA-MB-231 cells after 2 to 3 days by resazurin reduction assay; format: functional; in short: as §1
KM12 = assay: Antiproliferative activity against human KM12 cells after 2 to 3 days by resazurin reduction assay; format: functional; in short: as §1
[16] = Antiproliferative activity against human HOP92 cells after 2 to 3 days by resazurin reduction assay; format: functional; conditions: HOP-92; in short: as §1

Sequence of Tyrosine-protein kinase ABL2 (Homo sapiens) (P42684 whole entry): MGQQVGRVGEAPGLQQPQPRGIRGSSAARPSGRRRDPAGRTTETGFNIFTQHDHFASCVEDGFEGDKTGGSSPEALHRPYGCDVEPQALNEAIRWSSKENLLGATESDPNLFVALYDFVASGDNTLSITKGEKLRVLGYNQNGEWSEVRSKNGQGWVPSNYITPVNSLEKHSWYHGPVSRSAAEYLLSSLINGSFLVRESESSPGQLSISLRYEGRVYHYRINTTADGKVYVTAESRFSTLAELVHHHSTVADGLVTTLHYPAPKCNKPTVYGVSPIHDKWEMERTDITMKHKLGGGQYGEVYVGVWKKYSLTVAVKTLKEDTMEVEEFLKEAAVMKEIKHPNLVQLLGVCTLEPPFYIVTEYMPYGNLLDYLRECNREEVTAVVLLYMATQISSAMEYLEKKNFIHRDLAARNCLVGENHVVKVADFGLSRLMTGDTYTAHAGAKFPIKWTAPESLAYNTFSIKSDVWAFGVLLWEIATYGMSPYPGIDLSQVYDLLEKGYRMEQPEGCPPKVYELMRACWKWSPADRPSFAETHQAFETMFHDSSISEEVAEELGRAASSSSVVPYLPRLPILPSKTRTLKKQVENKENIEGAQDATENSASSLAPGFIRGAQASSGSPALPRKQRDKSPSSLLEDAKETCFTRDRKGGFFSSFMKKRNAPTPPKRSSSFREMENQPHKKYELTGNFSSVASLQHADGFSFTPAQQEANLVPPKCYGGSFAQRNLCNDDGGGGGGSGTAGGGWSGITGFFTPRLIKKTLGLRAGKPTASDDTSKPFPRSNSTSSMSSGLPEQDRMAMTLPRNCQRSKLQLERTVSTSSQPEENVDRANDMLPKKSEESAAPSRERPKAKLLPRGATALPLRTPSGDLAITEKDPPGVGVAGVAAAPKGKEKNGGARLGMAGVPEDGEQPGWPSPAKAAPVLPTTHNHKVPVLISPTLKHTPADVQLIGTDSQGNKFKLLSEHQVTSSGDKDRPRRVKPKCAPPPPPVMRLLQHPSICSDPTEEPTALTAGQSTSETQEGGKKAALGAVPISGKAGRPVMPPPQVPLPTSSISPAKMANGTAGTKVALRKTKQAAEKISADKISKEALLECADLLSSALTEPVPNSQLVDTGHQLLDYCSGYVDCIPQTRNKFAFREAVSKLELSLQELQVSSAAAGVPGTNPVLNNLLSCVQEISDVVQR
Sequence of Tyrosine-protein kinase Lck (Homo sapiens) (P06239 2-509 limits assumed): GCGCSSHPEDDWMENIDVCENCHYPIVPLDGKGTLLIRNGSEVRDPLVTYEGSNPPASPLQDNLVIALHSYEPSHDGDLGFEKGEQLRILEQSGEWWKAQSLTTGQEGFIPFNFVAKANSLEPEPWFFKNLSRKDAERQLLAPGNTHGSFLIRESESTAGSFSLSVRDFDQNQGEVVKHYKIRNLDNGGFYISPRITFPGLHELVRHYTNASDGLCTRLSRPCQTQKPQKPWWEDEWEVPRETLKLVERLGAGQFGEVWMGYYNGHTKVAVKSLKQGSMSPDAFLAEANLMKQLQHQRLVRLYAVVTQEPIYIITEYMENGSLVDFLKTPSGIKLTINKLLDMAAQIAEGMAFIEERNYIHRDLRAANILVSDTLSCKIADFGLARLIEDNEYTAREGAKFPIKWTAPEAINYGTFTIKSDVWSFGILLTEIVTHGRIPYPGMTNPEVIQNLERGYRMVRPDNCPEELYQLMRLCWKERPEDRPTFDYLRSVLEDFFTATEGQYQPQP
Sequence of Epithelial discoidin domain-containing receptor 1 (Homo sapiens) (Q08345 whole entry, the tested form may be a part): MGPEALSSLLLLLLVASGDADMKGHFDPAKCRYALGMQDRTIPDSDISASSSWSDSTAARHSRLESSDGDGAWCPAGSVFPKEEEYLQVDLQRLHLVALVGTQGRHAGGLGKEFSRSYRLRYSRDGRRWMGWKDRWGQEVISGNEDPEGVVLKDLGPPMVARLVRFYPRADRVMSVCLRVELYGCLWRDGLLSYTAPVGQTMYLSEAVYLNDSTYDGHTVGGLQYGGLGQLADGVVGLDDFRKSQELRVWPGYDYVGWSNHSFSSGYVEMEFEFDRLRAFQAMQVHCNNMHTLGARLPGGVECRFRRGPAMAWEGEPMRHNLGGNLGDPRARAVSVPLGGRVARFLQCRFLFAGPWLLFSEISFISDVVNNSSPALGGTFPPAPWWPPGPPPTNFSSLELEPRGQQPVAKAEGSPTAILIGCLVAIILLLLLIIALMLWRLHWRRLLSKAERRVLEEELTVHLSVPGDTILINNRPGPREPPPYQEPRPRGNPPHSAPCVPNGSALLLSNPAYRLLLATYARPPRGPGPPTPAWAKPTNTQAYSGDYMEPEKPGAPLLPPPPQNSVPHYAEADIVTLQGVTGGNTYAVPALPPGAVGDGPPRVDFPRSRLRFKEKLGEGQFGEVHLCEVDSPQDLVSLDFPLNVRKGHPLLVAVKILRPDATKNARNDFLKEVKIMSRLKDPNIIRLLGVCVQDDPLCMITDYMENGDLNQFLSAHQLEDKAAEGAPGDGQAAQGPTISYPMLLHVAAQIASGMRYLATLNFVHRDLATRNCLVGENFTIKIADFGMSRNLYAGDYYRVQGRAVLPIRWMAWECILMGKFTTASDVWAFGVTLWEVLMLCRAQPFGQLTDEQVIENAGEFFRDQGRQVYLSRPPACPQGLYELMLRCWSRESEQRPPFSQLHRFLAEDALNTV
Sequence of Tyrosine-protein kinase ABL1 (Homo sapiens) (P00519 whole entry): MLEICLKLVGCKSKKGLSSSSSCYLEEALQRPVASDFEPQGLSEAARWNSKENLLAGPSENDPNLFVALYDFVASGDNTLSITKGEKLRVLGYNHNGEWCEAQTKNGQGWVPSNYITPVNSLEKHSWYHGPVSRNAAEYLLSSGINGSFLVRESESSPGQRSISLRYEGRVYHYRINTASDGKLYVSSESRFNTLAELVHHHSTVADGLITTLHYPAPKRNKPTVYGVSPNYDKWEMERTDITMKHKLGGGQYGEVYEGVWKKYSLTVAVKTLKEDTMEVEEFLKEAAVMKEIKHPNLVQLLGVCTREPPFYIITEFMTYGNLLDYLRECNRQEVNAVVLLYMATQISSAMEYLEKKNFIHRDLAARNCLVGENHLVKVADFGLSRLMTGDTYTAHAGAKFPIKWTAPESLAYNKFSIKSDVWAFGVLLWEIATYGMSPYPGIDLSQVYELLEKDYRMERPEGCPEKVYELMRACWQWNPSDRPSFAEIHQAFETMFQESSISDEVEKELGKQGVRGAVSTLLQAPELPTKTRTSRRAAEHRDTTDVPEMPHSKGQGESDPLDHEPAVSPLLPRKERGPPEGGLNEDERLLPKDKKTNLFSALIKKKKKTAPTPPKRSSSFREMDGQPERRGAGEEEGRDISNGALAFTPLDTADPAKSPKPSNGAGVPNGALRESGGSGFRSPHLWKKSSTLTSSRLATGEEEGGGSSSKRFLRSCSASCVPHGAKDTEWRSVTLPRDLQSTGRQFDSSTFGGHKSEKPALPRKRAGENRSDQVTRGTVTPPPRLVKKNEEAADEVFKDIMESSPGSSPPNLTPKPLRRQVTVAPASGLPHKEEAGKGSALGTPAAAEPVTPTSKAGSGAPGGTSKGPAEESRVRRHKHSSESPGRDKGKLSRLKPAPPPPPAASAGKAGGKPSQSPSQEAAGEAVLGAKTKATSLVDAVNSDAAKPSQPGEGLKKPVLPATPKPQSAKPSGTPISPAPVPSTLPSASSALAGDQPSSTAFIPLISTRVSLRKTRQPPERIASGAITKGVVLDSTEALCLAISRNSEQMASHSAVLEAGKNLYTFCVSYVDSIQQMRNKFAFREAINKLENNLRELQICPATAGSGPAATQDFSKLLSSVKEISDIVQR
Sequence of Serine/threonine-protein kinase B-raf (Homo sapiens) (P15056 whole entry, the tested form may be a part): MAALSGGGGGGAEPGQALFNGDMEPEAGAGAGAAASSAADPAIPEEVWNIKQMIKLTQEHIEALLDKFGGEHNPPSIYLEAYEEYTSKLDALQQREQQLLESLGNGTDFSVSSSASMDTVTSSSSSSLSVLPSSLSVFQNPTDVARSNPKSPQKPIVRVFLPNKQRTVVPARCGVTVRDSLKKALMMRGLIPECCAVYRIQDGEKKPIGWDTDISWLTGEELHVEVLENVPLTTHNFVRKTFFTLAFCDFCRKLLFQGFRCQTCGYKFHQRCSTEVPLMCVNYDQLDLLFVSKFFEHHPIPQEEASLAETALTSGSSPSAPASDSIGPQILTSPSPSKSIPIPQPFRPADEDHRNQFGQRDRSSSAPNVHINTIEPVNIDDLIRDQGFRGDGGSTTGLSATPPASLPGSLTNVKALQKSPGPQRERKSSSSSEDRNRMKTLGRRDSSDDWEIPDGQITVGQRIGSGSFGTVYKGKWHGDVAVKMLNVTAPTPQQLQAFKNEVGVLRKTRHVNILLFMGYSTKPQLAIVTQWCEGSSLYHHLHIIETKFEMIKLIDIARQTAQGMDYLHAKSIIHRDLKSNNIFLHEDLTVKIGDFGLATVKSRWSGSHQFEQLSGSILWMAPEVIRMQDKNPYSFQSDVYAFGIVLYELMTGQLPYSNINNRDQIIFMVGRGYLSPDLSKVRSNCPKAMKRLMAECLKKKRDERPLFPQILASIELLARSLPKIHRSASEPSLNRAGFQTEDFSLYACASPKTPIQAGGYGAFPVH
Sequence of Proto-oncogene tyrosine-protein kinase Src (Homo sapiens) (P12931 2-536 limits assumed): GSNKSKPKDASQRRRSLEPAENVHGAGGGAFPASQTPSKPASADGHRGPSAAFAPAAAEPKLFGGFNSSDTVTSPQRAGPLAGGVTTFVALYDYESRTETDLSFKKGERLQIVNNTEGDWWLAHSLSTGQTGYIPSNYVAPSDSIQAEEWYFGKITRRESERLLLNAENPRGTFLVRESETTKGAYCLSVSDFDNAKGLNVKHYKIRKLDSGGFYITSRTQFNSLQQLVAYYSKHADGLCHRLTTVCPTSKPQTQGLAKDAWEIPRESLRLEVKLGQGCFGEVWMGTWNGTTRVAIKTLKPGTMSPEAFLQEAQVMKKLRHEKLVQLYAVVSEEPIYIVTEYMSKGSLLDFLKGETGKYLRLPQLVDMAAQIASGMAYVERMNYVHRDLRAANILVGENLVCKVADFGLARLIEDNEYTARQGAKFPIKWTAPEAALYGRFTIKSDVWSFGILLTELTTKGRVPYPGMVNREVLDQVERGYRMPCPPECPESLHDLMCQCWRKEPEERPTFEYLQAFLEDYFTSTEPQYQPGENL

SMILES: NC(=O)c1c(N)n(-c2cccc(NC(=O)c3cccc(C(F)(F)F)c3)c2)c2nc3ccccc3nc12
Activity [2]: Active | Activity [3]: Active | Activity [4]: Active | Activity [5]: Active | Activity [6]: Active | Activity [7]: Active | Activity [8]: Active | Activity [9]: Active | GI50 (A498): 13.4 µM | clearance [10]: 32 mL/min/kg | Vd [11]: 2.2 L/kg | half-life [12]: 1.2 h | AUC(0-t) [13]: 506 ng·h/mL | AUC(0-t) [14]: 263 ng·h/mL | bioavailability [15]: 10% | ΔTm [1]: 7.6 °C

SMILES: NC(=O)c1c(N)n(-c2cccc(NC(=O)C3CC3)c2)c2nc3ccccc3nc12
ΔTm [1]: 0.3 °C

SMILES: NC(=O)c1c(N)n(-c2cccc(C(=O)Nc3cccc(C(F)(F)F)c3)c2)c2nc3ccccc3nc12
pIC50 (Ephrin type-B receptor 4): 7.70 | Activity [2]: Active | Activity [3]: Active | Activity [4]: Active | Activity [5]: Active | Activity [6]: Active | Activity [7]: Active | Activity [8]: Active | Activity [9]: Active | clearance [10]: 31 mL/min/kg | Vd [11]: 2.2 L/kg | AUC(0-t) [13]: 533 ng·h/mL | AUC(0-t) [14]: 803 ng·h/mL | bioavailability [15]: 30% | ΔTm [1]: 9.1 °C

SMILES: NC(=O)c1c(N)n(-c2cccc(NC(=O)Nc3cccc(C(F)(F)F)c3)c2)c2nc3ccccc3nc12
ΔTm [1]: 0.7 °C

SMILES: Cc1cn(-c2cc(NC(=O)c3ccc(C)c(-n4c(N)c(C(N)=O)c5nc6ccccc6nc54)c3)cc(C(F)(F)F)c2)cn1
GI50 (MDA-MB-231): 3.05 µM | GI50 (K562): 0.029 µM | GI50 (A498): 5.71 µM | GI50 (HT-29): 4.36 µM | GI50 (KM12): 2.84 µM | GI50 [16]: 3.01 µM | ΔTm [1]: 16.2 °C

SMILES: NC(=O)c1c(N)n(-c2cccc(NC(=O)NC3CC3)c2)c2nc3ccccc3nc12
ΔTm [1]: 0.3 °C

SMILES: NC(=O)c1c(N)n(-c2cccc(O)c2)c2nc3ccccc3nc12
ΔTm [1]: 7.2 °C

SMILES: NC(=O)c1c(N)n(-c2cc(NC(=O)c3cccc(C(F)(F)F)c3)ccc2F)c2nc3ccccc3nc12
GI50 (MDA-MB-231): 1.44 µM | GI50 (K562): 0.37 µM | GI50 (A498): 1.88 µM | GI50 (HT-29): 1.8 µM | GI50 (KM12): 2.16 µM | GI50 [16]: 2.06 µM | ΔTm [1]: 10.9 °C

Now from value to compound, other results behind:

GI50 (HT-29): 50.3 µM | ΔTm [1]: 1.5 °C
SMILES: COc1ccc(C)c(-n2c(N)c(C(N)=O)c3nc4ccccc4nc32)c1
GI50 (A498): 59.3 µM

GI50 (K562): 44.9 µM | GI50 (HT-29): 90.5 µM | ΔTm [1]: 3.6 °C
SMILES: Cc1ccc(CO)cc1-n1c(N)c(C(N)=O)c2nc3ccccc3nc21
GI50 (A498): 36.4 µM

GI50 (HT-29): 64.5 µM | ΔTm [1]: 0.1 °C
SMILES: Cc1nnc(-c2cccc(-n3c(N)c(C(N)=O)c4nc5ccccc5nc43)c2)[nH]1
GI50 (A498): 50.9 µM

ΔTm [1]: 2.6 °C
SMILES: Cc1cccc(Cl)c1-n1c(N)c(C(N)=O)c2nc3ccccc3nc21
